Experiment [1] has as its system PC-3. The experiment in a line: Growth inhibition of human PC3 cells at 1 uM after 48 hrs by sulpharhodamine B assay. Format: functional. Particulars: PC-3, 48 h, read-out: GI. An outline of the steps: (§1)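 This is the SRB protein-stain assay on adherent cells in RPMI-1640/MEM with 10% FCS. Each compound in DMSO (vehicle <0.2%) was applied at a single fixed concentration for 48 h. Cells were fixed with TCA and stained with SRB, and the dye was solubilised in Tris and read at 570/620 nm. Percent growth inhibition is relative to vehicle-treated controls, reported as mean ± SD of three experiments run in triplicate.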

Experiment [2] relates to HEp-2. The experiment in a line: Growth inhibition of human Hep2 cells at 1 uM after 48 hrs by sulpharhodamine B assay. Format: functional. The note with it: HEp-2, 48 h, read-out: GI. An outline of the steps: as §1
Experiment [3] concerns MCF7. The experiment in a line: Growth inhibition of human MCF7 cells at 50 uM after 48 hrs by sulpharhodamine B assay. The note with it: MCF7, 48 h, read-out: GI. Format: functional. An outline of the steps: as §1
Experiment [4] concerns A549. The experiment in a line: Growth inhibition of human A549 cells at 50 uM after 48 hrs by sulpharhodamine B assay. Particulars: A549, 48 h, read-out: GI. Format: functional. Put shortly:
as §1

The test system of experiment [5] is PC-3. The experiment in a line: Growth inhibition of human PC3 cells at 50 uM after 48 hrs by sulpharhodamine B assay. Format: functional. The note with it: PC-3, 48 h, read-out: GI. An outline of the steps: (§2)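 Cells grown in RPMI-1640/MEM with 10% FCS, penicillin/streptomycin, 37 °C, 5% CO2. Seeded in 96-well plates, allowed to adhere overnight, then exposed 48 h to analogs in DMSO (vehicle <0.2% in controls). TCA-fixed, stained with 0.4% SRB in 1% acetic acid, dye solubilized in 10 mM Tris base, OD 570 nm (ref 620 nm). Mean ± SD of three experiments run in triplicate.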

Experiment [6] deals with OVCAR-5. Nature of the experiment: Growth inhibition of human OVCAR5 cells at 50 uM after 48 hrs by sulpharhodamine B assay. Format: functional. The note with it: OVCAR-5, 48 h, read-out: GI. Put shortly: as §1
In experiment [7] the test system is IMR-32. The experiment in a line: Growth inhibition of human IMR32 cells at 50 uM after 48 hrs by sulpharhodamine B assay. Format: functional. Particulars: IMR-32, 48 h, read-out: GI. An outline of the steps:
as §1

The test system of experiment [8] is HeLa. The experiment in a line: Growth inhibition of human HeLa cells at 50 uM after 48 hrs by sulpharhodamine B assay. The note with it: read-out: GI. Format: functional. An outline of the steps:
as §1

The subject of experiment [9] is THP-1. The experiment in a line: Growth inhibition of human THP1 cells at 50 uM after 48 hrs by sulpharhodamine B assay. The note with it: THP-1, 48 h, read-out: GI. The class given is functional. An outline of the steps:
as §2

Experiment [10] deals with MCF7. The experiment in a line: Growth inhibition of human MCF7 cells at 30 uM after 48 hrs by sulpharhodamine B assay. Format: functional. Particulars: MCF7, 48 h, read-out: GI. Put shortly:
as §1

The test system of experiment [11] is A549. Nature of the experiment: Growth inhibition of human A549 cells at 30 uM after 48 hrs by sulpharhodamine B assay. The class given is functional. The note with it: A549, 48 h, read-out: GI. An outline of the steps:
as §1

Experiment [12] concerns PC-3. Nature of the experiment: Growth inhibition of human PC3 cells at 30 uM after 48 hrs by sulpharhodamine B assay. The class given is functional. Particulars: PC-3, 48 h, read-out: GI. An outline of the steps: as §2
Experiment [13] relates to OVCAR-5. The experiment in a line: Growth inhibition of human OVCAR5 cells at 30 uM after 48 hrs by sulpharhodamine B assay. The note with it: OVCAR-5, 48 h, read-out: GI. The class given is functional. Put shortly:
as §1

Experiment [14] concerns IMR-32. Nature of the experiment: Growth inhibition of human IMR32 cells at 30 uM after 48 hrs by sulpharhodamine B assay. The note with it: IMR-32, 48 h, read-out: GI. Format: functional. Put shortly: as §1
For experiment [15], the system named is HeLa. The experiment in a line: Growth inhibition of human HeLa cells at 30 uM after 48 hrs by sulpharhodamine B assay. The note with it: read-out: GI. Format: functional. An outline of the steps: as §1
In experiment [16] the test system is THP-1. Nature of the experiment: Growth inhibition of human THP1 cells at 30 uM after 48 hrs by sulpharhodamine B assay. Particulars: THP-1, 48 h, read-out: GI. The class given is functional. An outline of the steps: as §2
Experiment [17] concerns HEp-2. Nature of the experiment: Growth inhibition of human Hep2 cells at 50 uM after 48 hrs by sulpharhodamine B assay. Format: functional. Particulars: HEp-2, 48 h, read-out: GI. An outline of the steps: as §1
For experiment [18], the system named is HEp-2. Nature of the experiment: Growth inhibition of human Hep2 cells at 30 uM after 48 hrs by sulpharhodamine B assay. Format: functional. The note with it: HEp-2, 48 h, read-out: GI. An outline of the steps: as §1
Experiment [19] has as its system T47D. Nature of the experiment: Cytotoxicity against human T47D cells. The class given is functional, cell-based.
For experiment [20], the system named is MCF7. The experiment in a line: Growth inhibition of human MCF7 cells at 1 uM after 48 hrs by sulpharhodamine B assay. The class given is functional. Particulars: MCF7, 48 h, read-out: GI. An outline of the steps:
as §1

The test system of experiment [21] is A549. Nature of the experiment: Growth inhibition of human A549 cells at 1 uM after 48 hrs by sulpharhodamine B assay. The class given is functional. The note with it: A549, 48 h, read-out: GI. Put shortly:
as §1

Structures are written as SMILES.

From ChEMBL document CHEMBL1944511, “Bakuchiol derivatives as novel and potent cytotoxic agents: a report” (Eur J Med Chem, 2012) come the findings set out here.

As to `CO[C@@]12[C@H](COC(N)=O)C3=C(C(=O)C(C)=C(N)C3=O)N1C[C@@H]1N[C@@H]12` [MITOMYCIN], the inhibition of growth at 1 µM in experiment [1] stood at 70%; in experiment [2], 78%.

For orientation: IC50 means the concentration needed to halve the response being measured. A lower IC50 goes with greater potency. Consider `C=C[C@@](C)(/C=C/c1ccc(O)cc1)CCC=C(C)C` [BAKUCHIOL], for which the inhibition of growth at 50 µM in experiment [3] was 63%; in [4], 63%; in experiment [5], 58%; in experiment [6] it was 66%; in experiment [7], 58%; in experiment [8], 55%. Besides, the inhibition of growth at 50 µM in [9] is 74%; in [17], 53%. Further, the inhibition of growth at 30 µM was found to be 33% in experiment [10]; 30% in experiment [11]; 21% in experiment [12]; 25% in [13]; 31% in [14]; 20% in experiment [15]. The figures for the inhibition of growth at 30 µM in experiment [16] and in [18] were 44% and 20%, respectively. This compound gave an IC50 in [19] of 28.9 µM.

As for `COc1cccc2c1C(=O)c1c(O)c3c(c(O)c1C2=O)C[C@@](O)(C(=O)CO)C[C@@H]3O[C@H]1C[C@H](N)[C@H](O)[C@H](C)O1` [DOXORUBICIN], the inhibition of growth at 1 µM was 85% in experiment [20] and 76% in [21].
